Test results taken from ChEMBL document CHEMBL1131373, “Novel nonpeptide CCK-B antagonists: design and development of quinazolinone derivatives as potent, selective, and orally active CCK-B antagonists” (J Med Chem, 1998).

Columns and labels:
[1] = molecular target: T1, Gastrin/cholecystokinin type B receptor (Mus musculus, UniProt P56481); assay: Binding affinity towards Cholecystokinin type B receptor (CCK-B) receptor in mouse cerebral cortex using [125I]bolton Hunter CCK-8 as radioligand; format: tissue-based
T1 sequence (P56481 whole entry): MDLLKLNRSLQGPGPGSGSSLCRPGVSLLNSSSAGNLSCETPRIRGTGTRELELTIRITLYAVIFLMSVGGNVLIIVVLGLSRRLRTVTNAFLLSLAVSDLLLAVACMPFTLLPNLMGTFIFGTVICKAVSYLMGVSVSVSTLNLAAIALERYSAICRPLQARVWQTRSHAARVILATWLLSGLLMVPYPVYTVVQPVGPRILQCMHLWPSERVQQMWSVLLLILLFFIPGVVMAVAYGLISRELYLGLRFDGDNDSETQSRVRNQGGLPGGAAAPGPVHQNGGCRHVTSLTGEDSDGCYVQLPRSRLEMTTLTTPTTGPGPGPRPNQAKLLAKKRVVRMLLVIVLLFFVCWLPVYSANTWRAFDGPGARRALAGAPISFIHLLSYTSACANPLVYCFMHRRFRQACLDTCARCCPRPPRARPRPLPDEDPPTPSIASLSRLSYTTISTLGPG

[2] = molecular target: T2, Cholecystokinin receptor type A (Rattus norvegicus, UniProt P30551); assay: Binding affinity towards Cholecystokinin type A receptor (CCK-A) receptor from rat pancreas using [125I]bolton Hunter CCK-8 as radioligand
T2 sequence (P30551 whole entry): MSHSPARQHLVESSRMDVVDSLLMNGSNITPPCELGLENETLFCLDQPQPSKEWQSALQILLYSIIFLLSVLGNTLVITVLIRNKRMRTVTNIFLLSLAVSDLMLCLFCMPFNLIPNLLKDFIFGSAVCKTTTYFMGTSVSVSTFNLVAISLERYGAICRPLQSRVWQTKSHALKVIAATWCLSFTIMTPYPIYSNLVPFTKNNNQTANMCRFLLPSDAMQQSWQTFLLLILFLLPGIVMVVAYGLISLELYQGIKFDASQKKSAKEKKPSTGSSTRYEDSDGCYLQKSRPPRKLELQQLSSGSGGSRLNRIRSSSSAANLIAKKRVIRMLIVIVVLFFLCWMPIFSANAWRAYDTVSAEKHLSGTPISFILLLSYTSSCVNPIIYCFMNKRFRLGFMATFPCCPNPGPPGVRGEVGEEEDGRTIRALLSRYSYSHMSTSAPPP
Procedure, shortened: (§1)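 IC50 = concentration giving half-maximal inhibition of specific [125I]Bolton Hunter CCK-8 binding, with CCK-B sites from mouse cerebral cortex and CCK-A sites from rat pancreas. Weaker compounds given as % inhibition at 10 μM. Values are geometric means of at least three separate experiments; statistical errors 15% of the mean.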

[3] = molecular target: T3, Cholecystokinin receptor type A (Rattus norvegicus) (UniProt P30551); assay: Binding affinity towards Cholecystokinin type A receptor (CCK-A) receptor from rat pancreas using [125I]bolton Hunter CCK-8 as radioligand at a concentration of 10 um; procedure, shortened: as §1
T3 sequence (whole entry): T2 sequence (P30551 whole entry)

[4] = The compound was tested for the time to reach maximum observed plasma concentration in rats and is expressed in mins.; format: ADME, organism-based; details: rat
Procedure, shortened: (§2)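 Fasted male Wistar rats, three per group, given a single oral nominal dose of 10 mg/kg or a single iv nominal dose of 5 mg/kg. Vehicle was either 25:40:35 ethanol/PEG400/5% dextrose water or 10:40:50 dimethylacetamide/PEG400/5% dextrose water. Heparinized plasma taken from a jugular vein cannula at serial times out to 24 h and assayed by validated HPLC-fluorescence. Noncompartmental analysis; %F = dose-normalized po AUC/iv AUC.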

[5] = The compound was tested for systemic plasma clearance(CL) in rats and is expressed in mL/min/kg.; format: ADME, organism-based; details: rat; procedure, shortened: as §2
[6] = The compound tested for maximum observed plasma concentration in rats and is expressed in microgram/mL.; format: ADME, organism-based; details: rat; procedure, shortened: as §2
[7] = The compound was tested for percent absolute oral bioavailability (%F) in rats and value in parenthesis indicate percent relative standard deviation (% RSD).; format: ADME, organism-based; details: rat, in vivo, read-out: F (%RSD); procedure, shortened: as §2
[8] = The compound was tested for percent absolute oral bioavailability (%F) in rats; format: ADME, organism-based; details: rat, in vivo; procedure, shortened: as §2
[9] = molecular target: T4, Gastrin/cholecystokinin type B receptor (Mus musculus) (UniProt P56481); assay: Binding affinity towards Cholecystokinin type B receptor (CCK-B) receptor in mouse cerebral cortex using [125I]bolton Hunter CCK-8 as radioligand at a concentration of 10 um; format: tissue-based; procedure, shortened: as §1
T4 sequence (whole entry): T1 sequence (P56481 whole entry)

Row | SMILES | IC50 [1] [nM] | IC50 [2] [nM] | other results
1 | CC(C)Oc1cccc(-n2c(NNC(=O)Nc3ccc(C(F)(F)F)cc3)nc3ccccc3c2=O)c1 | 38 | 2780 | 
2 | Cc1cccc(NC(=O)NNc2nc3ccccc3c(=O)n2-c2cccc(OC(C)C)c2)c1 | 11 | 6400 | 
3 | CCOC(=O)c1ccccc1NC(=O)NNc1nc2ccccc2c(=O)n1-c1cccc(OC(C)C)c1 | 7670 |  | inhibition [3]: 22%
4 | CC(C)Oc1cccc(-n2c(NNC(=O)Nc3cccc([N+](=O)[O-])c3)nc3ccccc3c2=O)c1 | 1 | 2560 | 
5 | COc1ccc(NC(=O)NNc2nc3ccccc3c(=O)n2-c2cccc(OC(C)C)c2)cc1 | 25 | 15500 | 
6 | Cc1cccc(NC(=O)NNc2nc3ccccc3c(=O)n2-c2cccc(N)c2)c1 | 219 | 107 | 
7 | CCOC(=O)c1cccc(NC(=O)NNc2nc3ccccc3c(=O)n2-c2ccc(Cl)cc2)c1 | 14 |  | inhibition [3]: 15%
8 | Cc1cccc(NC(=O)NNc2nc3ccccc3c(=O)n2-c2ccc(Cl)c(Cl)c2)c1 | 97 |  | inhibition [3]: 10%
9 | Cc1cccc(NC(=O)NNc2nc3ccccc3c(=O)n2-c2cccc(N(C)C)c2)c1 | 63 | 4900 | 
10 | CCOC(=O)c1cccc(NC(=O)NNc2nc3ccccc3c(=O)n2-c2ccc(OC)cc2)c1 | 592 |  | inhibition [3]: 20%
11 | COc1cccc(N(CC(=O)N(C)c2ccccc2)C(=O)CNC(=O)Nc2cccc(C)c2)c1 | 8 | 140 | 
12 | CC(C)Oc1cccc(-n2c(NNC(=O)Nc3ccc(Cl)cc3)nc3ccccc3c2=O)c1 | 14 | 3590 | 
13 | COc1cccc(N(CC(=O)N(C)c2ccccc2)C(=O)CNC(=O)Nc2cccc(C(=O)O)c2)c1 | 23 | 925 | 
14 | COC(=O)c1cccc(NC(=O)N[C@@H]2N=C(c3ccccc3)c3ccccc3N(C)C2=O)c1 | 8 |  | 
15 | CCOC(=O)c1cccc(NC(=O)NNc2nc3ccccc3c(=O)n2-c2cccnc2)c1 | 319 | 11200 | 
16 | CCOC(=O)c1cccc(NC(=O)NNc2nc3ccccc3c(=O)n2-c2cccc(Cl)c2Cl)c1 | 50 | 1660 | 
17 | CC(C)Oc1cccc(-n2c(NNC(=O)Nc3cccc(Cl)c3)nc3ccccc3c2=O)c1 | 5.9 | 2420 | 
18 | CCOC(=O)c1ccc(NC(=O)NNc2nc3ccccc3c(=O)n2-c2cccc(OC(C)C)c2)cc1 | 57 | 3160 | 
19 | CC(C)Oc1cccc(-n2c(NNC(=O)Nc3ccc(Br)cc3)nc3ccccc3c2=O)c1 | 14 | 3430 | 
20 | Cc1cccc(NC(=O)NNc2nc3ccccc3c(=O)n2-c2cccnc2)c1 | 4280 | 12500 | 
21 | Cc1cccc(NC(=O)NNc2nc3ccccc3c(=O)n2-c2cccc3ccccc23)c1 | 3560 |  | inhibition [3]: 7%
22 | O=C(NNc1nc2ccccc2c(=O)n1-c1ccccc1)Nc1ccccc1 | 1240 | 7330 | 
23 | CC(C)Oc1cccc(-n2c(NNC(=O)Nc3cccc(C(=O)O)c3)nc3ccccc3c2=O)c1 | 29 | 8110 | 
24 | Cc1cccc(NC(=O)NNc2nc3ccccc3c(=O)n2-c2cccc(Cl)c2)c1 | 225 |  | inhibition [3]: 20%
25 | CCOc1cccc(-n2c(NNC(=O)Nc3cccc(C#N)c3)nc3ccccc3c2=O)c1 | 5.8 | 4450 | 
26 | CCOC(=O)c1cccc(NC(=O)NNc2nc3ccccc3c(=O)n2-c2cccc(OC(C)C)c2)c1 | 1.5 | 3470 | 
27 | CC(C)Oc1cccc(-n2c(NNC(=O)Nc3ccccc3)nc3ccccc3c2=O)c1 | 15 | 4580 | 

Row | SMILES | IC50 [1] [nM] | IC50 [2] [nM] | other results
28 | COc1ccc(-n2c(NNC(=O)Nc3cccc(C)c3)nc3ccccc3c2=O)cc1OC | 2110 |  | inhibition [3]: 34%
29 | CCOC(=O)c1cccc(NC(=O)NNc2nc3ccccc3c(=O)n2-c2ccccc2)c1 | 152 |  | inhibition [3]: 37%
30 | CN(C)c1cccc(-n2c(NNC(=O)Nc3cccc(C#N)c3)nc3ccccc3c2=O)c1 | 14 | 7100 | Tmax [4]: 25 min; clearance [5]: 29.5 mL/min/kg; Cmax [6]: 910 ng/mL; bioavailability [7]: 22%
31 | CC(C)Oc1cccc(-n2c(CCc3c[nH]c4cc(Br)ccc34)nc3ccccc3c2=O)c1 | 9.3 |  | 
32 | COc1cccc(NC(=O)NNc2nc3ccccc3c(=O)n2-c2cccc(OC(C)C)c2)c1 | 22 | 7470 | 
33 | COc1cccc(-n2c(NNC(=O)Nc3cccc(C)c3)nc3ccccc3c2=O)c1 | 200 | 5100 | 
34 | N#Cc1cccc(NC(=O)NNc2nc3ccccc3c(=O)n2-c2ccccc2)c1 | 262 |  | inhibition [3]: 37%
35 | CCOC(=O)c1cccc(NC(=O)NNc2nc3ccccc3c(=O)n2-c2ccc(OC)c(OC)c2)c1 | 611 |  | inhibition [3]: 20%
36 | Cc1cccc(NC(=O)NNc2nc3ccccc3c(=O)n2-c2ccccc2)c1 | 1080 |  | inhibition [3]: 39%
37 | Cc1cccc(NC(=O)NNc2nc3ccccc3c(=O)n2-c2ccc(Cl)cc2)c1 | 1170 |  | inhibition [3]: 10%
38 | CCOC(=O)c1cccc(NC(=O)NNc2nc3ccccc3c(=O)n2-c2ccc(Cl)c(Cl)c2)c1 | 2.4 |  | inhibition [3]: 16%
39 | CC(C)Oc1cccc(-n2c(NNC(=O)Nc3cccc(C(F)(F)F)c3)nc3ccccc3c2=O)c1 | 8 | 2240 | 
40 | CCOC(=O)c1cccc(NC(=O)NNc2nc3ccccc3c(=O)n2-c2cccc(N(C)C)c2)c1 | 5 | 2650 | 
41 | Cc1cccc(NC(=O)NNc2nc3ccccc3c(=O)n2-c2cccc(F)c2)c1 | 915 |  | inhibition [3]: 26%
42 | CC(C)Oc1cccc(-n2c(NNC(=O)Nc3cccc(C#N)c3)nc3ccccc3c2=O)c1 | 1.2 | 5350 | 
43 | CC(C)Oc1cccc(-n2c(NNC(=O)NC3CCCCC3)nc3ccccc3c2=O)c1 | 108 | 17300 | 
44 | CN(C)c1cccc(-n2c(CCc3c[nH]c4cc(Br)ccc34)nc3ccccc3c2=O)c1 | 16 |  | 
45 | COc1ccccc1NC(=O)NNc1nc2ccccc2c(=O)n1-c1cccc(OC(C)C)c1 | 10 | 4200 | 
46 | CCOc1cccc(-n2c(NNC(=O)Nc3cccc(C)c3)nc3ccccc3c2=O)c1 | 45 | 2570 | 
47 | CCOC(=O)c1cccc(NC(=O)NNc2nc3ccccc3c(=O)n2-c2cccc(OC)c2)c1 | 15 | 2330 | 
48 | CCOC(=O)c1cccc(NC(=O)NNc2nc3ccccc3c(=O)n2-c2cccc(Cl)c2)c1 | 33 | 4980 | 
49 | CCOC(=O)c1cccc(NC(=O)NNc2nc3ccccc3c(=O)n2-c2cccc(OCC)c2)c1 | 5 | 1210 | 
50 | CC(C)Oc1cccc(-n2c(NNC(=O)Nc3cccc(C(=O)OC(C)(C)C)c3)nc3ccccc3c2=O)c1 | 1.9 | 2960 | clearance [5]: 18 mL/min/kg; Cmax [6]: < 250 ng/mL; bioavailability [8]: < 5%
51 | CCOC(=O)c1cccc(NC(=O)NNc2nc3ccccc3c(=O)n2-c2cccc(F)c2)c1 | 26 |  | inhibition [3]: 30%
52 | CC(C)Oc1cccc(-n2c(NNC(=O)c3ccc(Br)cc3)nc3ccccc3c2=O)c1 | 88 | 5560 | 
53 | CCOC(=O)c1cccc(NC(=O)NNc2nc3ccccc3c(=O)n2-c2cccc3ccccc23)c1 |  |  | inhibition [3]: 5%; inhibition [9]: 35%
54 | Cc1cccc(NC(=O)NNc2nc3ccccc3c(=O)n2-c2cccc(Cl)c2Cl)c1 | 73 | 3010 | 
